According to ChEMBL document CHEMBL4049387, “Combination of l-Carnitine with Lipophilic Linkage-Donating Gemcitabine Derivatives as Intestinal Novel Organic Cation Transporter 2-Targeting Oral Prodrugs” (J Med Chem, 2017):

Tests used:
[1] = Half life in rat plasma at 5 uM by HPLC method; type: ADME, cell-free
How it was run: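 Compound at 5 µM final in rat plasma, 20% rat hepatic homogenate or 20% rat intestinal homogenate at 37 °C for 24 h. Homogenates made by homogenizing 0.3 g saline-washed tissue in 1 mL saline, spun 13,000 rpm 4 °C 5 min. Sampled at intervals, analysed by HPLC. t1/2 = 0.693/k.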

[2] = target: T1, Organic cation/carnitine transporter 2 (Homo sapiens, UniProt O76082); experiment: Ratio of drug transport assessed as OCTN2 transporter mediated cell permeability in human Caco2 cells at 25 uM in absence of L-carnitine to drug transport assessed as OCTN2 transporter mediated cell permeability in human Caco2 cells at 25 uM in presence of L-carnitine; type: ADME, cell-based; conditions: caco-2, 25 µM
T1 sequence (O76082 whole entry): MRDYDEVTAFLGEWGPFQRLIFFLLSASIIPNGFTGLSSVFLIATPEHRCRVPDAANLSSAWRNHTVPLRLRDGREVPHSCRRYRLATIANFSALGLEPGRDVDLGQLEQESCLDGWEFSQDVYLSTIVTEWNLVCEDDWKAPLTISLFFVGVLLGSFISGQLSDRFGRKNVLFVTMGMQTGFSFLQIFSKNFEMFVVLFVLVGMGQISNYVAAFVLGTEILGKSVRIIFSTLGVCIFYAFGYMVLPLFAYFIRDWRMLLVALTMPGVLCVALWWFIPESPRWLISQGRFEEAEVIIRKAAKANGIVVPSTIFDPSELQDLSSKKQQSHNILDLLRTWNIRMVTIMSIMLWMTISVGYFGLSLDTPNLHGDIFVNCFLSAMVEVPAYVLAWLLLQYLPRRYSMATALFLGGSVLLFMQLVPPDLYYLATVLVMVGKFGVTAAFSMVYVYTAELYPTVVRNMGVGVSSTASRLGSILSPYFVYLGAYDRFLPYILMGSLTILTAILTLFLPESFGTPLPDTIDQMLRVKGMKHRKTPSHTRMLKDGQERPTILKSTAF
How it was run: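 Caco-2 cells seeded at 1.0×10^5 cells/well on 0.4 µm polycarbonate inserts, cultured 21 days in MEM; monolayers with TEER over 250 Ω·cm² used. Compound at 25 µM final in HBSS, added apically, with or without 100 µM L-carnitine, 37 °C. Basolateral samples taken at 15, 30, 45, 60, 90, 120 min. Analysed by UPLC-MS/MS to give Papp. Triplicate runs.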

Mus musculus [3] = experiment: Toxicity in Kunming mouse assessed as fibrosis in spleen at 102 mg/kg, po administered once daily for 14 days by hematoxylin/eosin staining based optical microscopic analysis; type: organism-based; conditions: in vivo, 336 h
How it was run: (§1)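 Kunming mice, four per group, dosed orally once daily for 14 days with 102 mg/kg or saline control; body weight recorded every other day. Heart, liver, spleen, lung and kidney fixed in 10% buffered formalin, paraffin-embedded, sectioned, stained with hematoxylin and eosin, and examined by optical microscopy.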

Mus musculus [4] = experiment: Toxicity in Kunming mouse assessed as fibrosis in lung at 102 mg/kg, po administered once daily for 14 days by hematoxylin/eosin staining based optical microscopic analysis; type: organism-based; conditions: in vivo, 336 h; how it was run: as §1

C[N+](C)(C)CC(CC(=O)[O-])OC(=O)CCCCC(=O)Nc1ccn([C@@H]2O[C@H](CO)[C@@H](O)C2(F)F)c(=O)n1 (some centres undefined)
half-life at 5 µM [1]: 6.2 h
Ratio [2]: 1.6 to 3.6
Activity (Mus musculus [3]): Non-Toxic
Activity (Mus musculus [4]): Non-Toxic
